These results are taken from ChEMBL document CHEMBL2311390, “Synthesis and preliminary evaluation of pharmacological properties of some piperazine derivatives of xanthone” (Bioorg Med Chem, 2013).

Data set [1] in a line: Displacement of [3H]CGP-12177 from beta1-adrenergic receptor in rat cerebral cortex by liquid scintillation counting. It counts as tissue-based. In outline: (§1)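 Rat cerebral cortex was homogenised in ice-cold 50 mM Tris-HCl pH 7.6 and spun at 20,000 g for 20 min at 0–4 °C, then washed once. Radioligands: [3H]prazosin 0.2 nM for α1, [3H]clonidine 2 nM for α2, [3H]CGP-12177 0.2 nM for β1. Test compounds were run at 7–8 concentrations from 10^-11 to 10^-4 M. Nonspecific binding was defined with phentolamine (α1), clonidine (α2) or propranolol (β1). Counting was by liquid scintillation, in duplicate. Ki was derived by Cheng–Prusoff from 2–3 experiments.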

Data set [2] concerns the target T1, Adrenergic receptor alpha-1 (Rattus norvegicus, UniProt P15823+P23944+P43140).
T1 sequence (P15823 whole entry): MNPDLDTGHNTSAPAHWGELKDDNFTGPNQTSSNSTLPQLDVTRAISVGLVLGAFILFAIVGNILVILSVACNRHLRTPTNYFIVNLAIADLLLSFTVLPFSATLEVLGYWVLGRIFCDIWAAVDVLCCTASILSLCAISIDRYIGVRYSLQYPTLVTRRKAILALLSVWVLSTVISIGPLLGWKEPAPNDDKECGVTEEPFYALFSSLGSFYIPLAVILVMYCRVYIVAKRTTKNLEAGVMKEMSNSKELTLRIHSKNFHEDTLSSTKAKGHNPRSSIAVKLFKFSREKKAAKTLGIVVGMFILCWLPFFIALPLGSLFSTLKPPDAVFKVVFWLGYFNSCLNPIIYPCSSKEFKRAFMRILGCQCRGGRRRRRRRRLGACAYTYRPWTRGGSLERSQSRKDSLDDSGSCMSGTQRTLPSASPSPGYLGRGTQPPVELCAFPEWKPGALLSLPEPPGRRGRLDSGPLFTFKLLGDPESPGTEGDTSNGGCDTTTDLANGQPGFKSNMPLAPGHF
T1 sequence (P23944 whole entry): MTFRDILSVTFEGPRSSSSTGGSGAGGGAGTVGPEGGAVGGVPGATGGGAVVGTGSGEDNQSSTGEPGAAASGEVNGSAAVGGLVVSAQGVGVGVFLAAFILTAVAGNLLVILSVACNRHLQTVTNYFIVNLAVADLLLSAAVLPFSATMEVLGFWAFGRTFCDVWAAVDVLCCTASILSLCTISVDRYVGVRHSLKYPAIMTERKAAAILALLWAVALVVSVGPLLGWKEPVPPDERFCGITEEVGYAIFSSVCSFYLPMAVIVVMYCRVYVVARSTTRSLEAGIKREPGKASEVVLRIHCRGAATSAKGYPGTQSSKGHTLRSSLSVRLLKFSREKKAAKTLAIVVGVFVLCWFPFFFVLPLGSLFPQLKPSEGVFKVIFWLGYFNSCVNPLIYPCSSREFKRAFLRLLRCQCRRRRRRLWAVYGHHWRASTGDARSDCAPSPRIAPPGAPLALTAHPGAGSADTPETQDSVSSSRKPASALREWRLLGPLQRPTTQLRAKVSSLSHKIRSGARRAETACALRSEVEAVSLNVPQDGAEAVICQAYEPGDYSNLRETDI
T1 sequence (P43140 whole entry): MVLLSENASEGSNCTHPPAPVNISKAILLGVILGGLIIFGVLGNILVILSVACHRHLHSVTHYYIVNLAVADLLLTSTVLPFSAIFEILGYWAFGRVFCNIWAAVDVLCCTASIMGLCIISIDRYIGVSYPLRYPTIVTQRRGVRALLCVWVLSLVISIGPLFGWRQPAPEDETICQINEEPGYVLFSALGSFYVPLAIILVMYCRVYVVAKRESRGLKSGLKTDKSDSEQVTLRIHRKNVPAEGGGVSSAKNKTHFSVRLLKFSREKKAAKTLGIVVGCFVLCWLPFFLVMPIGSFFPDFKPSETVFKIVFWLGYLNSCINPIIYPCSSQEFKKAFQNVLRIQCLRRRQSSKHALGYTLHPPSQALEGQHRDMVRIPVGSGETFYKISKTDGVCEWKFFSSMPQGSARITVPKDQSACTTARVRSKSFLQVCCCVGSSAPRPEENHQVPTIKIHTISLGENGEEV
Briefly: Displacement of [3H]-prazosin from alpha1-adrenergic receptor in rat cerebral cortex by liquid scintillation counting. It counts as tissue-based. In outline:
as §1
A general note: Loss of bound radioactivity is the signal in a displacement assay; it reports binding, not function.

Data set [3] deals with T2, Adrenergic receptor alpha-2 (Rattus norvegicus, UniProt P22086+P19328+P22909).
T2 sequence (P22086 whole entry): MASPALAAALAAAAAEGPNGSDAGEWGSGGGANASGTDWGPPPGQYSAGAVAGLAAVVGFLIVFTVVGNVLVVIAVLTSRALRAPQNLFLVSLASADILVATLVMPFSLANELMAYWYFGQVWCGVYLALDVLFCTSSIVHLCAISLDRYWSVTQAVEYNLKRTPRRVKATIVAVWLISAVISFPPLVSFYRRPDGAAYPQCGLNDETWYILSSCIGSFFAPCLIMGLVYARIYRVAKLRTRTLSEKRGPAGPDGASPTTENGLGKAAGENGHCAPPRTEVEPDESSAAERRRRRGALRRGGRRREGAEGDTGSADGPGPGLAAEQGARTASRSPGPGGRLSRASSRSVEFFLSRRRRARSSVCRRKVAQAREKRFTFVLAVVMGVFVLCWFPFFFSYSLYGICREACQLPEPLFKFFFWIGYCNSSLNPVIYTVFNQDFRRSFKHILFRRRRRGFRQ
T2 sequence (P19328 whole entry): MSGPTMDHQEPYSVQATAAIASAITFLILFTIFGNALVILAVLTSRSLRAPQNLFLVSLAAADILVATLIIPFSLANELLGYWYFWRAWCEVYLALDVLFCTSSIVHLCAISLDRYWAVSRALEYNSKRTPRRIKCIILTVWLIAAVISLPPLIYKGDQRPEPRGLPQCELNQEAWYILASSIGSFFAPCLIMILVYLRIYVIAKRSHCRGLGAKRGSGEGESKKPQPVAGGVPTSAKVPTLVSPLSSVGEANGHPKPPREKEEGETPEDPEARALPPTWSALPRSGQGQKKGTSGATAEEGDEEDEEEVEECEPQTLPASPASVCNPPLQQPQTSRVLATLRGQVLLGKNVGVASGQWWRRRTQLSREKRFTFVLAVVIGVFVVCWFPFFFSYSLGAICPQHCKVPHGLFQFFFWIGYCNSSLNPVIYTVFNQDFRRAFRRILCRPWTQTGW
T2 sequence (P22909 whole entry): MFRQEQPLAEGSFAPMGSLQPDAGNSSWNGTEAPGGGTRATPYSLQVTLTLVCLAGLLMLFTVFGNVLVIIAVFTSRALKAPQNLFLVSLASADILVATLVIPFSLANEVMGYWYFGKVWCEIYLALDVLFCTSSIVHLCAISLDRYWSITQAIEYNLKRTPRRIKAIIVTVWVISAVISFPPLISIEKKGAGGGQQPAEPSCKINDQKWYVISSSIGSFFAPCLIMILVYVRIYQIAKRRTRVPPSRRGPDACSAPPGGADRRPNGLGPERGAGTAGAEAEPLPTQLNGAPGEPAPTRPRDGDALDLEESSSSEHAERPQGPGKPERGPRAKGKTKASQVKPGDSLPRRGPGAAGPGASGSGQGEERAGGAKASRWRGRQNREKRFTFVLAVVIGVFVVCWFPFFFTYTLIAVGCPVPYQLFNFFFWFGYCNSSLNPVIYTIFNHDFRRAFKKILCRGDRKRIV
As to the kind of experiment: Displacement of [3H]clonidine from alpha2-adrenergic receptor in rat cerebral cortex by liquid scintillation counting. It counts as tissue-based. In short, it runs like this:
as §1

The subject of data set [4] is Rattus norvegicus. As to the kind of experiment: Hypotensive activity in normotensive Wistar rat assessed as reduction of systolic blood pressure at 0.1 to 5 mg/kg, iv. It counts as functional, Artery. Set-up: scale not given: the % may be the effect or the level left. The note with it: dose mg/kg 0.1-5. In outline: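 Male normotensive Wistar rats were anaesthetised with thiopental 75 mg/kg ip. The right carotid artery was cannulated with heparinised saline for pressure recording. After 5 min of stabilisation, compound was injected into the tail vein at 1 mL/kg. Systolic and diastolic pressure were followed up to 60 min. Data are means ± SEM of 5–6 rats, analysed by one-way ANOVA.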

In data set [5] the test system is Rattus norvegicus. As to the kind of experiment: Cardiotoxicity in Wistar rat assessed as hear beats per min at 10 mg/kg, iv after 5 mins by ECG analysis. It counts as toxicity, organism-based. Set-up: dose 10 mg/kg, route intravenous. The conditions noted are these: in vivo. In outline: (§2)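 Male normotensive Wistar rats, 170–350 g, six per group. Compound given iv at a constant volume of 1 mL/kg. ECG was recorded just before dosing and at 1, 5 and 15 min after. PQ, QRS and QT intervals and heart rate were read from the trace. Groups were compared by one-way ANOVA.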

The test system of data set [6] is Rattus norvegicus. Briefly: Cardiotoxicity in Wistar rat assessed as QRS interval at 10 mg/kg, iv after 10 mins by ECG analysis. It counts as toxicity, organism-based. Details: dose 10 mg/kg, route intravenous. The note with it: in vivo.
Data set [7] deals with Rattus norvegicus. Briefly: Cardiotoxicity in Wistar rat assessed as QRS interval at 10 mg/kg, iv after 5 mins by ECG analysis. It counts as toxicity, organism-based. Details: dose 10 mg/kg, route intravenous. The conditions noted are these: in vivo. In short, it runs like this: as §2
Data set [8] has as its system Rattus norvegicus. Briefly: Cardiotoxicity in Wistar rat assessed as QT interval at 10 mg/kg, iv after 15 mins by ECG analysis. Details: dose 10 mg/kg, route intravenous. The conditions noted are these: in vivo, 0.25 h. It counts as toxicity, organism-based. In short, it runs like this:
as §2

Data set [9] has as its system Rattus norvegicus. As to the kind of experiment: Cardiotoxicity in Wistar rat assessed as PQ interval at 10 mg/kg, iv after 15 mins by ECG analysis. It counts as toxicity, organism-based. The conditions noted are these: in vivo, 0.25 h. Set-up: dose 10 mg/kg, route intravenous. In short, it runs like this:
as §2

In data set [10] the test system is Rattus norvegicus. Briefly: Cardiotoxicity in Wistar rat assessed as QT interval at 10 mg/kg, iv after 5 mins by ECG analysis. It counts as toxicity, organism-based. Set-up: dose 10 mg/kg, route intravenous. The conditions noted are these: in vivo. In outline:
as §2

Data set [11] relates to Rattus norvegicus. Briefly: Cardiotoxicity in Wistar rat assessed as QT interval at 10 mg/kg, iv after 10 mins by ECG analysis. It counts as toxicity, organism-based. Set-up: dose 10 mg/kg, route intravenous. The note with it: in vivo.
For data set [12], the system named is Rattus norvegicus. Briefly: Cardiotoxicity in Wistar rat assessed as QRS interval at 10 mg/kg, iv after 15 mins by ECG analysis. It counts as toxicity, organism-based. Details: dose 10 mg/kg, route intravenous. The conditions noted are these: in vivo, 0.25 h. In short, it runs like this:
as §2

The subject of data set [13] is Rattus norvegicus. Briefly: Cardiotoxicity in Wistar rat assessed as hear beats per min at 10 mg/kg, iv after 10 mins by ECG analysis. Set-up: dose 10 mg/kg, route intravenous. It counts as toxicity, organism-based. The conditions noted are these: in vivo.
Data set [14] concerns Rattus norvegicus. Briefly: Cardiotoxicity in Wistar rat assessed as PQ interval at 10 mg/kg, iv after 5 mins by ECG analysis. The conditions noted are these: in vivo. Details: dose 10 mg/kg, route intravenous. It counts as toxicity, organism-based. In short, it runs like this:
as §2

In data set [15] the test system is Rattus norvegicus. As to the kind of experiment: Cardiotoxicity in Wistar rat assessed as hear beats per min at 10 mg/kg, iv after 15 mins by ECG analysis. The note with it: in vivo, 0.25 h. It counts as toxicity, organism-based. Set-up: dose 10 mg/kg, route intravenous. In outline:
as §2

Data set [16] concerns Rattus norvegicus. As to the kind of experiment: Cardiotoxicity in Wistar rat assessed as PQ interval at 10 mg/kg, iv after 10 mins by ECG analysis. Details: dose 10 mg/kg, route intravenous. It counts as toxicity, organism-based. The note with it: in vivo.
Data set [17] concerns Rattus norvegicus. As to the kind of experiment: Antiarrhythmic activity in iv dosed Wistar rat adrenaline-induced arrhythmia model assessed as reduction of heart-rhythm disturbance administered 15 mins adrenaline-challenge. It counts as functional. The conditions noted are these: 0.25 h. In short, it runs like this:
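Anaesthetised male Wistar rats (thiopental 75 mg/kg ip). Test compound iv at 1 mL/kg, given 15 min before adrenaline 20 µg/kg iv. Activity means no premature beats and inhibition of arrhythmia, judged against a control group. There were three dose groups of six rats. ED50 with confidence limits was calculated by the Litchfield–Wilcoxon method.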

For orientation: Ki means the dissociation constant of the complex between target and ligand, obtained from inhibition or displacement. For `COc1ccccc1N1CCN(CCCOc2cccc3c(=O)c4ccc(Cl)cc4oc23)CC1.Cl`, the values for the Ki in data set [1], in data set [2] and in data set [3] were 4.5 µM, 0.082 µM and 5.5 µM, respectively.
As for `CC(C)NCC(O)COc1ccc2c(=O)c3ccccc3oc2c1` (centres undefined), the Activity in the data set with Rattus norvegicus [4] stood at 7%.
`COc1ccc(N2CCN(CCCOc3cccc4c(=O)c5ccccc5oc34)CC2)cc1.Cl`: the Activity with Rattus norvegicus [5] is 323 bpm; in the data set on Rattus norvegicus [6] it was 23.6 ms; with Rattus norvegicus [7], 22.8 ms; in the data set on Rattus norvegicus [8], 82.4 ms; with Rattus norvegicus [9], 43.7 ms; with Rattus norvegicus [10] it was 79.4 ms. For the same compound, the Activity is reported as 80.2 ms in the data set with Rattus norvegicus [11]; 24.2 ms with Rattus norvegicus [12]; 317.4 bpm in the data set on Rattus norvegicus [13]; 43.5 ms in the data set with Rattus norvegicus [14]; 311.4 bpm with Rattus norvegicus [15]; 43.7 ms in the data set on Rattus norvegicus [16]. Also, the Ki turned out to be 31.6 µM in [1] and 1.1 µM in data set [2].
A word on the ED50: it is the dose that gives a 50% effect, or the effect in half of the subjects. With `COc1ccccc1OCCNCC(O)COc1cccc2[nH]c3ccccc3c12` (centres undefined) [CARVEDILOL], the ED50 in the data set with Rattus norvegicus [17] was 0.25 mg/kg.
